The list is not random: actives were taken first. Their share in the collection is about 4.6%.
CHO parental Ca – ATP-evoked calcium signal inhibitors, parental CHO, primary screen, counter-screen for OX1R antagonist project, cell-based, fluorescence, Fluo-8 calcium dye; parental CHO-K1, ATP-induced calcium, Fluo-8 fluorescence; inhibition, % at 5.6 µM; hit rate 0.63% among 330,000; AID 463079, 2010;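 active = inhibition above that plate's mean sample inhibition plus 3 SD, cut at about 26% in these data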;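 note: 0% = ATP-challenged DMSO wells and 100% = DMSO wells without ATP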
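Test system: untransfected parental CHO cell line; also added: ATP stimulus; dosing: 5.6 µM, single dose; signal: calcium-sensitive Fluo-8 fluorescence; measure: percent inhibition of ATP-evoked calcium rise, normalized to controls; benchmarks: low control ATP plus DMSO, high control DMSO only; replication: one well per compound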
GPR7 antag – GPR7 receptor antagonists, primary screen, cell-based, fluorescence, single concentration | Neuropeptides B/W receptor type 1 (Homo sapiens), P48145 | GPR7-expressing cells, fluorescence antagonist assay | inhibition, % at 4.4 µM | hit rate 1.1% among 290,000 | AID 1861, 2009; in the data active = inhibition above about 16%, passing the limit was not always enough;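 note: cells stimulated with the agonist NPW; 0% = agonist with vehicle and 100% = vehicle without agonist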
TAAR1 antag – human TAAR1 antagonists, primary screen, Fluo-8 calcium fluorescence, CHO RD-HGA16 cells. Trace amine-associated receptor 1 (Homo sapiens), Q96RJ0. antagonist. inhibition, % at 3 µM. hit rate 1.5% among 360,000;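 active = inhibition above a per-plate cutoff, the mean inhibition of test compounds on that plate plus 3 SD, cut at about 49% in these data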;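 note: 0% = DMSO plus EC80 beta-PEA response and 100% = DMSO alone without agonist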
Target sequence (Q96RJ0 whole entry, looked up): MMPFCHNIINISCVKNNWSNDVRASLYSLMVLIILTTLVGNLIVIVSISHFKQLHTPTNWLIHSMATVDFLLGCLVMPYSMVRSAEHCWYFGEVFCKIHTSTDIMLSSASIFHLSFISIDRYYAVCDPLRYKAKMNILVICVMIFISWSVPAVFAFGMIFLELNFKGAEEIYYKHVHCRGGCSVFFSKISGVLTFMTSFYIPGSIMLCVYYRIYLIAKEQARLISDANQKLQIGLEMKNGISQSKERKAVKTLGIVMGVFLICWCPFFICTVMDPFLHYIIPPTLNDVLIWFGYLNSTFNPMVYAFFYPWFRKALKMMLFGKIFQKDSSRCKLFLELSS
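System: RD-HGA16 CHO cells with stable hTAAR1 and Gα16 | Probe or stimulus: EC80 β-phenethylamine stimulus | Dosing: 3 µM, single point | Times: Dye loading 75 min at 37 °C, then 30 min room temperature | Measured by: Fluo-8 calcium-sensitive fluorescence | Read-out basis: % inhibition of agonist calcium response | Replicates: n of 1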
OX1R antag-1 – OX1R (HCRTR1) antagonists, primary screen, fluorescence, CHO/OX1R cells, Fluo-8 calcium, orexin A | Fluo-8 calcium fluorescence | inhibition, % at 5 µM | hit rate 0.43% among 330,000 | Orexin/Hypocretin receptor type 1 (Homo sapiens), O43613;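 active = inhibition above its plate's threshold, mean inhibition of all tested compounds on the plate plus 3 SD, cut at about 37% in these data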;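 note: 0% = orexin A challenge wells and 100% = SB-334867-A antagonist wells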
Target sequence (O43613 whole entry, looked up): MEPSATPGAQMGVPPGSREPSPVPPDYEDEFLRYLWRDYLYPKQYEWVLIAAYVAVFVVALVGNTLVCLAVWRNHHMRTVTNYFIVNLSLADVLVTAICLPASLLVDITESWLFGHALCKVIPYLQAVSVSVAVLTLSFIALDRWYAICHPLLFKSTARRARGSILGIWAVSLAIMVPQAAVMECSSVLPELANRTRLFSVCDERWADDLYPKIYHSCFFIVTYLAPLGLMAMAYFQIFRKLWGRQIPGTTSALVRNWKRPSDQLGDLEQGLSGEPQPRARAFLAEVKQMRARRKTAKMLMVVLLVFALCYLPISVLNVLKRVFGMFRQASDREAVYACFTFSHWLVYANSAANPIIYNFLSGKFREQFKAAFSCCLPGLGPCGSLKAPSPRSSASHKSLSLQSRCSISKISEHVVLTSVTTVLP
TAAR1 ag – human TAAR1 agonists, primary screen, Fluo-8 calcium fluorescence, CHO RD-HGA16 cells; vehicle wells 0%, saturating PEA agonist 100%; activation, % at 3 µM; hit rate 0.99% among 360,000;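 active = activation above the mean activation of all test compounds in the run plus 3 SD, cut at about 38% in these data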
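Test system: RD-HGA16 (CHO) cells co-expressing Gα16 and hTAAR1 / Benchmarks: DMSO vehicle as 0%, PEA at EC100 as 100% / Repeats: no replicates (n 1) / Measure: % activation from peak over basal fluorescence ratio, DMSO-to-PEA scaled / Timing: 17-24 h plating, Fluo-8 75 min 37 °C, 30 min RT / Technique: kinetic Fluo-8 calcium fluorescence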
OX1R antag-2 – antagonists of human orexin 1 receptor (OX1R). OX1R-expressing cells, FRET antagonist read-out. AID 485270, 2010. inhibition, % at 6.6 µM. Orexin/Hypocretin receptor type 1 (Homo sapiens), O43613. hit rate 1.8% among 330,000; in the data active = inhibition mostly above about 38%, no sharp cut-off; inactive = mostly below about 40%;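 note: 0% = agonist challenge alone and 100% = reference antagonist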
TAAR1 nonsel count – nonselective antagonists in TAAR1 counter-screen cells, counter-screen for hTAAR1 antagonist project, cell-based, fluorescence, calcium | AID 651780, 2012 | inhibition, % at 3 µM | counterscreen cell line, antagonist mode | hit rate 77% among 2,400 | shares compounds with TAAR1 antag; in the data active = inhibition above about 22%;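 note: CHO-Ga16 host cells stimulated with ATP at an EC80 level; 0% = agonist EC80 plus vehicle and 100% = vehicle without agonist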
TAAR1 ant conf – human TAAR1 antagonists, retest of hits, confirmation, cell-based, fluorescence. hit rate 40% among 2,400. AID 651785, 2012. TAAR1-expressing cells, fluorescence antagonist read-out. shares compounds with TAAR1 antag. inhibition, % at 3 µM; in the data active = inhibition above about 49%;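 note: CHO-Ga16 host cells challenged with agonist PEA near its EC80; 0% = agonist at EC80 plus vehicle and 100% = vehicle with no agonist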
Ga16 nonsel ag – calcium activation in Ga16-expressing cells, counter-screen for TAAR1 antagonist project, cell-based, fluorescence | activation, % at 3 µM | AID 651953, 2012 | hit rate 18% among 2,400 | shares compounds with TAAR1 antag | agonist counterscreen; in the data active = activation above about 12%;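 note: 0% = vehicle wells and 100% = saturating stimulus response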
TAAR1 ag count – TAAR1 activation by candidate antagonists – cell-based, fluorescence, counter-screen for TAAR1 antagonist project; shares compounds with TAAR1 antag; hTAAR1 cell line, agonist mode; activation, % at 3 µM; hit rate 2% among 2,400; AID 651955, 2012; in the data active = activation above about 37%;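 note: CHO cells stably expressing TAAR1 with calcium dye readout; 0% = DMSO vehicle and 100% = full agonist response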
* hit, by the source's call; . = no result shown.

SMILES	CHO parental Ca	GPR7 antag	TAAR1 antag	OX1R antag-1	TAAR1 ag	OX1R antag-2	TAAR1 nonsel count	TAAR1 ant conf	Ga16 nonsel ag	TAAR1 ag count
COc1ccc(-c2cc(C(=O)N3CCN(S(=O)(=O)c4ccccc4)CC3)[nH]n2)cc1	-1.1	-2.3	8.3	-12.0	8.9	10.4	.	.	.	.
Cc1c(-c2ccccc2)oc2c(C(=O)OCC(=O)Nc3cccc(F)c3)cccc2c1=O	-20.6	-6.3	63.3*	-30.4	11.8	29.6	33.5*	64.4*	7.6	3.4
O=C(NN1C(=O)C2C3C=CC(C3)C2C1=O)c1ccncc1 (centres undefined)	-9.5	3.1	-15.3	3.8	1.2	4.0	.	.	.	.
CC(=O)c1cccc(N(CC(=O)NC2CCCC2)C(=O)c2ccc(C)s2)c1	-10.0	0.4	1.2	-16.9	1.5	8.7	.	.	.	.
O=C(NCc1cccc(C(F)(F)F)c1)c1cccc2c1C(=O)c1ccc(N3CCC(Cc4ccccc4)CC3)cc1S2(=O)=O	26.9	.	.	49.3	.	5.6	.	.	.	.
C/C(=N\Nc1cccc2cccnc12)c1ccccc1O	-17.4	-3.3	4.3	-18.4	11.3	34.8	.	.	.	.
O=C(Nc1nccs1)c1ccc2ccccc2c1	-25.9	-4.8	12.6	-25.4	11.2	6.8	.	.	.	.
COc1ccc2c(c1)[nH]c1c(=O)n(/N=C/C3C(C)C=C(C)CC3C)c(=O)[nH]c12 (centres undefined)	-0.1	-18.6	62.2*	-12.6	17.4	24.4	21.0	41.1	6.9	8.8
CCN(CC(=O)Nc1ccccc1OC)C(=O)c1cc(-c2ccccc2)nn1-c1ccccc1	-9.5	.	60.6*	-26.8	2.4	21.5	21.2	32.1	6.9	-0.6
COc1cc(OC)c(OC)cc1CNC(=O)c1cccc(S(=O)(=O)N2CCc3ccccc3C2)c1	.	.	68.0*	.	12.4	.	46.9*	57.1*	13.7*	8.4
Cn1c(Cl)nc2ccccc21	-8.5	-11.7	4.1	2.0	5.5	7.5	.	.	.	.
COc1ccnc(Oc2ccc(F)cc2)c1C(=O)N/C=N/OCc1ccc(Cl)cc1Cl	-9.9	-14.5	62.6*	-8.9	34.9	8.7	28.6*	57.1*	13.5*	21.9
COc1ccc(N2CCN(C(=O)COC(=O)CCOc3cc(C)ccc3C)CC2)cc1	0.5	.	51.0*	-26.5	9.8	17.7	39.6*	52.1*	12.0*	6.6
COc1ccccc1N1CCN(C(=O)c2oc3ccc(F)cc3c2C)CC1	-8.2	-9.0	53.5*	-11.2	12.2	4.9	26.4*	50.7*	7.5	7.0
O=C(OCc1nc2ccc(Cl)cc2n1CCO)c1ccc(O)cc1	-19.1	-10.9	15.5	-21.1	15.3	10.2	.	.	.	.
CC(=O)N(CCc1ccccc1C)Cc1cc2cc3c(cc2[nH]c1=O)OCO3	-7.7	-1.5	-3.6	-4.6	1.6	21.2	.	.	.	.
O=C(c1ccc(Br)o1)N(Cc1ccccc1)Cc1ccccc1	-29.6	-13.3	49.8*	-51.4	16.1	23.9	12.5	13.7	0.7	-0.2
COc1ccc(NC(=O)COC(=O)C2C3CC4OC(=O)C2C4C3)cc1 (centres undefined)	-14.7	0.2	-0.1	-3.8	-1.8	6.5	.	.	.	.
Cc1ccc(C(=O)Nc2cccc(N3C(=O)C4CCC(C)CC4C3=O)c2)cc1 (centres undefined)	-15.3	-18.3	71.3*	-7.0	11.9	14.0	31.0*	50.3*	7.5	4.7
O=C(Nc1ccc(F)cc1)Nc1csc2ccccc12	12.2	8.2	31.7	18.1	3.3	28.6	.	.	.	.
CCc1ccc(N/C(SCc2cccc(F)c2)=C(/C#N)C(=O)NCc2ccco2)cc1	-7.2	-10.9	50.4*	-18.0	11.0	7.8	0.5	15.3	1.6	4.0
COC(=O)c1cccc(C#CC(NP(=O)(c2ccccc2)c2ccccc2)c2ccccc2)c1 (centres undefined)	-13.9	.	72.5*	-28.0	16.4	19.5	27.9*	36.2	2.2	1.6
Clc1ccccc1-c1nc(N/N=C/c2cccnc2)c2ccccc2n1	-39.3	8.0	30.4	-37.0	8.2	22.1	.	.	.	.
Cn1cnnc1SCC(=O)Nc1ccc2nc(SCc3ccccc3Cl)sc2c1	-17.7	2.4	1.8	-23.4	17.7	18.3	.	.	.	.
Cc1ccc(C(=O)N(CC(=O)NC2CCCC2)c2ccccc2C)s1	-23.1	-4.3	-7.4	0.5	-0.4	25.2	.	.	.	.
SMILES	CHO parental Ca	GPR7 antag	TAAR1 antag	OX1R antag-1	TAAR1 ag	OX1R antag-2	TAAR1 nonsel count	TAAR1 ant conf	Ga16 nonsel ag	TAAR1 ag count
O=C(NCc1ccc(F)cc1)c1ccc2c(c1)S(=O)(=O)c1ccccc1C2=O	-22.4	.	51.9*	-31.8	19.1	26.2	24.8*	40.4	7.2	13.4
Cc1cccc(NS(=O)(=O)c2ccc(C(=O)N3CCN(c4ccccc4O)CC3)cc2)c1C	8.5	21.5	82.8*	15.5	23.2	20.5	38.4*	45.5	12.9*	10.5
Cc1nn(Cc2c(F)c(F)c(F)c(F)c2F)c(C)c1NC(=O)c1cccc(COc2ccccc2Cl)c1	-23.1	-6.3	-5.0	-26.5	3.0	1.4	.	.	.	.
COc1ccc(-c2cc(C(=O)N/N=C/c3cc(OC)c(OC)cc3OC)c3ccccc3n2)cc1	-19.2	.	68.2*	-25.5	8.5	2.8	28.2*	36.0	6.1	2.7
COC(=O)C1=C(C)N(Cc2ccc(C(F)(F)F)cc2)C(=NCC2CC2)NC1c1ccccc1C(F)(F)F (centres undefined)	.	.	9.4	.	8.6	.	.	.	.	.
CCC(CO)Oc1cc(NCc2cccc(OC)c2)c2ncn(C(C)C)c2c1 (centres undefined)	-8.0	.	106.2*	-22.4	13.9	16.9	9.2	1.7	0.4	0.5
